In ChEMBL document CHEMBL4808207, “Macrocyclic Peptides as a Novel Class of NNMT Inhibitors: A SAR Study Aimed at Inhibitory Activity in the Cell” (ACS Med Chem Lett, 2021):
pIC50: −log10 of the molar value. Numbered stars: 1 amine (or outer) side, 2 acyl side, 3 side chain; on linkers, the order of the positions; unused ones are H or OH. Bridge positions count the residues as written; N and C are the ends. Square brackets hold non-standard residues; d marks the D form. Peptide text beside a SMILES is read from it. Bip(4'-CONH2) = NC(=O)c1ccc(-c2ccc(C[C@H](N)C(=O)O)cc2)cc1; Pro(trans-4-Ph) = O=C(O)[C@@H]1C[C@@H](c2ccccc2)CN1; Phe(4-CONH2) = NC(=O)c1ccc(C[C@H](N)C(=O)O)cc1; Pro(4,4-F2) = O=C(O)[C@@H]1CC(F)(F)CN1; NHCH2CH2SCH2CO = O=C(CSCCN[*:1])[*:2]; NMeY = CN[C@@H](Cc1ccc(O)cc1)C(=O)O; Lys(Me2) = CN(C)CCCC[C@H](N)C(=O)O; NMeF = CN[C@@H](Cc1ccccc1)C(=O)O; tBuAla = CC(C)(C)C[C@H](N)C(=O)O; 3Pal = N[C@@H](Cc1cccnc1)C(=O)O; Tic = O=C(O)[C@@H]1Cc2ccccc2CN1; Pip = O=C(O)[C@@H]1CCCCN1

Columns and labels:
[1] = target: T1, Nicotinamide N-methyltransferase (Mus musculus, UniProt O55239); assay: Inhibition of mouse recombinant NNMT using nicotinamide and SAM as substrate assessed as reduction in 1-methyl-nicotinamide formation incubated for 22 to 24 hrs by RapidFire Mass spectroscopy
T1 sequence (O55239 whole entry): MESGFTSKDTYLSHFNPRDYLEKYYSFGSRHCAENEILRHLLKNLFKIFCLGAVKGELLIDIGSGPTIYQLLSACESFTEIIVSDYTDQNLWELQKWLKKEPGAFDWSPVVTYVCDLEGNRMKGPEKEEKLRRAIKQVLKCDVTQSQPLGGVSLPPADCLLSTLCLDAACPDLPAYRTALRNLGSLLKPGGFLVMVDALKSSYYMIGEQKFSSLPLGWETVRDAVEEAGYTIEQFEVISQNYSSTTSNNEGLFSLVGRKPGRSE

[2] = system: HEK293; assay: Cytotoxicity against human HEK293 cells overexpressing human NNMT assessed as reduction in ATP level measured after 24 hrs by CellTiter-glo luminescence assay; format: cell-based; conditions: hek293, 24 h
Method in brief: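 Reported value is the peptide concentration giving a 20% decline in cellular ATP in NNMT-overexpressing HEK293 cells, with peptides tested up to 100 μM.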

[3] = target: T1, Nicotinamide N-methyltransferase; assay: Inhibition of mouse recombinant NNMT using nicotinamide and SAM as substrate assessed as reduction in 1-methyl-nicotinamide formation incubated for 2 hrs by RapidFire Mass spectroscopy
[4] = target: T2, Nicotinamide N-methyltransferase (Homo sapiens, UniProt P40261); assay: Inhibition of human recombinant NNMT using nicotinamide and SAM as substrate assessed as reduction in 1-methyl-nicotinamide formation incubated for 22 to 24 hrs by RapidFire Mass spectroscopy
T2 sequence (P40261 whole entry): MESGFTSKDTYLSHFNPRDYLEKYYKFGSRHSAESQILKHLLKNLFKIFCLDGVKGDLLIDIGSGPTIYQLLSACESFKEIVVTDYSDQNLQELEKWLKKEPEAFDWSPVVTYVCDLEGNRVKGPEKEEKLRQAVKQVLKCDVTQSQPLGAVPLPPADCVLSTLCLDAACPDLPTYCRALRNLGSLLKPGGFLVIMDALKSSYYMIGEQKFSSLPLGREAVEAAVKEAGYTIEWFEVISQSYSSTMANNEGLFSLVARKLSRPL

Structure (SMILES): CN(C)CCCC[C@@H]1NC(=O)[C@H](CC(C)(C)C)NC(=O)[C@@H]2C[C@@H](c3ccccc3)CN2C(=O)[C@H](Cc2ccccc2)N(C)C(=O)CSCCNC(=O)[C@H](Cc2ccc(-c3ccc(C(N)=O)cc3)cc2)NC(=O)[C@@H]2Cc3ccccc3CN2C(=O)[C@@H]2CC(F)(F)CN2C1=O (cyclo([Lys(Me2)][Pro(4,4-F2)][Tic][Bip(4'-CONH2)][NHCH2CH2SCH2CO][NMeF][Pro(trans-4-Ph)][tBuAla]))
- pIC50 [1]: 9.21
- CC20 [2]: > 100 µM

Structure (SMILES): CN1C(=O)CSCCNC(=O)[C@H](Cc2ccc(-c3ccc(C(N)=O)cc3)cc2)NC(=O)[C@@H]2Cc3ccccc3CN2C(=O)[C@@H]2CC(F)(F)CN2C(=O)[C@@H]2CCCCN2C(=O)[C@H](CC(C)(C)C)NC(=O)[C@@H]2C[C@@H](c3ccccc3)CN2C(=O)[C@@H]1Cc1ccccc1 (cyclo([NMeF][Pro(trans-4-Ph)][tBuAla][Pip][Pro(4,4-F2)][Tic][Bip(4'-CONH2)][NHCH2CH2SCH2CO]))
- CC20 [2]: > 100 µM

Structure (SMILES): CC[C@H](C)[C@@H]1NC(=O)[C@H](CC(C)C)NC(=O)[C@@H]2CCCN2C(=O)[C@H](Cc2ccccc2)NC(=O)CSC[C@@H](C(N)=O)NC(=O)CNC(=O)[C@H](CCCCN)NC(=O)[C@H](CCCNC(=N)N)NC(=O)[C@@H]2CCCN2C(=O)[C@H](Cc2ccccc2)NC1=O ({CH2CO}-FPLIFPRKGC-NH2; thioether N-10)
- pIC50 [3]: < 4.52

Structure (SMILES): CC[C@H](C)[C@@H]1NC(=O)[C@H](CC(C)C)NC(=O)[C@@H]2CCCN2C(=O)[C@H](Cc2ccccc2)NC(=O)CSC[C@@H](C(=O)NCC(N)=O)NC(=O)CNC(=O)[C@H](CCCCN)NC(=O)[C@H](CCCNC(=N)N)NC(=O)[C@@H]2CCCN2C(=O)[C@H](Cc2ccccc2)NC1=O ({CH2CO}-FPLIFPRKGCG-NH2; thioether N-10)
- pIC50 [3]: 6.61

Structure (SMILES): CC(C)C[C@@H]1NC(=O)[C@@H]2CCCN2C(=O)[C@H](Cc2ccccc2)NC(=O)CSC[C@@H](C(N)=O)NC(=O)[C@H](Cc2ccc(-c3ccc(C(N)=O)cc3)cc2)NC(=O)[C@@H]2Cc3ccccc3CN2C(=O)[C@@H]2CCCN2C(=O)[C@H](CCCCN)NC1=O ({CH2CO}-FPLKP[Tic][Bip(4'-CONH2)]C-NH2; thioether N-8)
- CC20 [2]: > 100 µM

Structure (SMILES): N=C(N)NCCC[C@@H]1NC(=O)[C@H](Cc2ccc(O)cc2)NC(=O)[C@@H]2CCCN2C(=O)[C@H](Cc2ccccc2)NC(=O)CSC[C@@H](C(N)=O)NC(=O)[C@H](Cc2ccc(C(N)=O)cc2)NC(=O)[C@@H]2Cc3ccccc3CN2C(=O)[C@@H]2CCCN2C1=O ({CH2CO}-FPYRP[Tic][Phe(4-CONH2)]C-NH2; thioether N-8)
- pIC50 [1]: 7.60
- CC20 [2]: > 100 µM

Structure (SMILES): CN1C(=O)[C@@H]2CCCN2C(=O)[C@H](Cc2ccccc2)NC(=O)CSC[C@@H](C(N)=O)NC(=O)[C@H](Cc2ccc(C(N)=O)cc2)NC(=O)[C@@H]2Cc3ccccc3CN2C(=O)[C@@H]2CCCN2C(=O)[C@H](CCCNC(=N)N)NC(=O)[C@@H]1Cc1ccc(O)cc1 ({CH2CO}-FP[NMeY]RP[Tic][Phe(4-CONH2)]C-NH2; thioether N-8)
- pIC50 [1]: < 4.52
- pIC50 [4]: < 4.52

Structure (SMILES): CN1C(=O)CSC[C@@H](C(N)=O)NC(=O)[C@H](Cc2ccc(C(N)=O)cc2)NC(=O)[C@@H]2Cc3ccccc3CN2C(=O)[C@@H]2CCCN2C(=O)[C@H](Cc2c[nH]cn2)NC(=O)[C@H](Cc2ccc(O)cc2)NC(=O)[C@@H]2CCCN2C(=O)[C@@H]1Cc1ccccc1 ({CH2CO}-[NMeF]PYHP[Tic][Phe(4-CONH2)]C-NH2; thioether N-8)
- pIC50 [1]: < 4.00
- pIC50 [4]: < 4.00

Structure (SMILES): CN1C(=O)CSC[C@@H](C(N)=O)NC(=O)[C@H](Cc2ccc(C(N)=O)cc2)NC(=O)[C@@H]2Cc3ccccc3CN2C(=O)[C@@H]2CCCN2C(=O)[C@H](Cc2cccnc2)NC(=O)[C@H](Cc2ccc(O)cc2)NC(=O)[C@@H]2CCCN2C(=O)[C@@H]1Cc1ccccc1 ({CH2CO}-[NMeF]PY[3Pal]P[Tic][Phe(4-CONH2)]C-NH2; thioether N-8)
- pIC50 [1]: < 4.00
- pIC50 [4]: < 4.00
